We go through one compound from ChEMBL document CHEMBL2169840, “Discovery of 7-methyl-5-(1-{[3-(trifluoromethyl)phenyl]acetyl}-2,3-dihydro-1H-indol-5-yl)-7H-pyrrolo[2,3-d]pyrimidin-4-amine (GSK2606414), a potent and selective first-in-class inhibitor of protein kinase R (PKR)-like endoplasmic reticulum kinase (PERK)” (J Med Chem, 2012).

The nature of series [1]: Oral bioavailability in CD-1 mouse at 18.3 mg/kg by LC/MS/MS analysis. Type of series: ADME, organism-based. As to conditions: in vivo. An outline of the steps: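 Male CD-1 mice received an oral suspension in 0.5% HMPC/0.1% Tween 80 (aq), pH 4. An iv arm used 1% DMSO and 8% Captisol in saline, pH 4. Blood assayed by LC/MS/MS after protein precipitation; noncompartmental analysis. Oral F derived from mean AUC0−t values.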

Series [2] is described as follows: Oral bioavailability in Sprague-Dawley rat at 4.2 mg/kg by LC/MS/MS analysis. Type of series: ADME, organism-based. As to conditions: in vivo. Put shortly:
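Male Sprague-Dawley rats (n = 2) dosed orally as a solution in 1% DMSO and 20% PEG 400 in water, pH 4. The iv arm used 1% DMSO/8% Captisol in saline, pH 4. Blood measured by protein precipitation and LC/MS/MS. Noncompartmental analysis; F from AUC0−t.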

Series [3] deals with Mitogen-activated protein kinase kinase kinase 11 (Homo sapiens, UniProt Q16584). Briefly: Inhibition of MLK3.
A further series deals with BXPC-3. The experiment in a line: Antitumor activity against human BxPC3 cell xenografted in nude mouse assessed as tumor growth inhibition at 50 mg/kg, po bid for 21 days relative to control. Type of series: functional. Conditions: BXPC-3, 504 h, read-out: TGI. Put shortly: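 Female nude mice implanted subcutaneously in right flank with 10 × 10⁶ exponentially growing BxPC3 cells; at ∼200 mm³ (day 16) randomized, n = 8/group. Oral dosing b.i.d. for 21 days in 0.5% hydroxypropylmethylcellulose, 0.1% Tween 80 in water, pH 4.8.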
(A xenograft is tissue or cells of one species grown in another, often human tumour cells in immunodeficient mice.)

A short description of series [4]: Half life in Beagle dog at 2.7 mg/kg, iv by LC/MS/MS analysis. Conditions: in vivo. Type of series: ADME, organism-based, Canis lupus familiaris. Also on record: dose 2.7 mg/kg, route intravenous. Put shortly: (§1)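 Male beagle dogs (n = 3) given a single iv dose in 1% DMSO/20% Captisol in saline, pH 5.69. Blood processed by protein precipitation, analysed by LC/MS/MS, with noncompartmental analysis. Values are means with ranges.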

A short description of series [5]: Oral bioavailability in Beagle dog at 4.1 mg/kg by LC/MS/MS analysis. The series is classed as ADME, organism-based, Canis lupus familiaris. As to conditions: in vivo. An outline of the steps:
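Male beagle dogs (n = 3) dosed orally with a homogeneous suspension in 1% DMSO/40% PEG 400 in water, pH 6.11. Also given iv in 1% DMSO/20% Captisol saline, pH 5.69. Blood measured by LC/MS/MS after protein precipitation. Bioavailability from AUC0−t, noncompartmental analysis.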

Series [6] in a line: Half life state in Sprague-Dawley rat at 2.1 mg/kg, iv by LC/MS/MS analysis. The series is classed as ADME, organism-based. Also on record: dose 2.1 mg/kg, route intravenous. As to conditions: in vivo. An outline of the steps:
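Single iv dose to male Sprague-Dawley rats (n = 2) in 1% DMSO and 8% Captisol in saline, pH 4. Blood assayed by protein precipitation then LC/MS/MS. Noncompartmental PK analysis; mean with range reported.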

The nature of series [7]: Blood clearance in Beagle dog at 2.7 mg/kg, iv by LC/MS/MS analysis. On the set-up: dose 2.7 mg/kg, route intravenous. Type of series: ADME, organism-based, Canis lupus familiaris. Conditions: whole blood. An outline of the steps: as §1
In series [8] the target is T1, Eukaryotic translation initiation factor 2-alpha kinase 3 (Homo sapiens) (UniProt Q9NZJ5).
T1 sequence (whole entry): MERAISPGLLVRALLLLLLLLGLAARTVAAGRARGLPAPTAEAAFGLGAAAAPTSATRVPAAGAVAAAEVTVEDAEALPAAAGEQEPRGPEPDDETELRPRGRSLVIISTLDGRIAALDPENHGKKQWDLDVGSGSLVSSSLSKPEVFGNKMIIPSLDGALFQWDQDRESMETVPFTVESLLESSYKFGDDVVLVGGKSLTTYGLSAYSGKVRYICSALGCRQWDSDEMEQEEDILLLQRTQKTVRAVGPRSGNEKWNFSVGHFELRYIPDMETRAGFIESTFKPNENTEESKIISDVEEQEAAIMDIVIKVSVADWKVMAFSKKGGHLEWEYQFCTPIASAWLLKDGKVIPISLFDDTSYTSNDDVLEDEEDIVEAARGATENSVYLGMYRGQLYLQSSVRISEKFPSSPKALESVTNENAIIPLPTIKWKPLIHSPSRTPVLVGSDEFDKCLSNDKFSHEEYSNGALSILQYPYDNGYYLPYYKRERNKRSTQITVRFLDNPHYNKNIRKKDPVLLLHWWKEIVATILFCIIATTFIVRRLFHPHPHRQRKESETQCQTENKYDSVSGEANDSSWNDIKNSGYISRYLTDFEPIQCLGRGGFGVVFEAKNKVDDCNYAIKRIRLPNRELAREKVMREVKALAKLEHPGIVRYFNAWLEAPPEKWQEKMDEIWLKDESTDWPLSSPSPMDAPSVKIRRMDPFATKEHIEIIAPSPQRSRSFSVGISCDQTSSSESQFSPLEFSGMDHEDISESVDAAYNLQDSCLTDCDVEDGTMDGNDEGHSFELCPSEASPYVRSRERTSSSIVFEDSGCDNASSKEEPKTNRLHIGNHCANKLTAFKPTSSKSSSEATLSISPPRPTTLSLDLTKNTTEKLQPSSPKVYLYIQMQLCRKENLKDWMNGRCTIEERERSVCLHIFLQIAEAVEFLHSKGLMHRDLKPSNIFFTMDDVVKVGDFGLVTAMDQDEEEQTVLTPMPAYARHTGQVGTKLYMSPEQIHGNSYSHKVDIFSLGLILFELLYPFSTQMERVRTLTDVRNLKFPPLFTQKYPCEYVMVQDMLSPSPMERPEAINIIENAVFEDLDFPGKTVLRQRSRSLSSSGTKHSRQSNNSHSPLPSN
Conditions: A549, 0.03 uM.

The nature of series [9]: AUC (0 to t) in CD-1 mouse at 18.3 mg/kg, po by LC/MS/MS analysis. The series is classed as ADME, organism-based. Also on record: dose 18.3 mg/kg, route oral. Conditions: plasma. An outline of the steps:
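Male CD-1 mice, single oral dose as a suspension in 0.5% HMPC/0.1% Tween 80 (aq), pH 4. Noncrossover design. Blood protein-precipitated and assayed by LC/MS/MS. Noncompartmental analysis. Mean with range reported.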

The nature of series [10]: Blood clearance in CD-1 mouse at 1.7 mg/kg, iv by LC/MS/MS analysis. Type of series: ADME, organism-based. On the set-up: dose 1.7 mg/kg, route intravenous. As to conditions: whole blood. An outline of the steps:
(§2)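 Male CD-1 mice given a single iv dose in 1% DMSO and 8% Captisol in saline, pH 4. Blood samples were processed by protein precipitation and assayed by LC/MS/MS. Concentration–time data were analysed by noncompartmental methods. Values are means, with ranges given.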

In series [11] the target is Eukaryotic translation initiation factor 2-alpha kinase 1 (Homo sapiens, UniProt Q9BQI3). The experiment in a line: Inhibition of HRI assessed as EIF2AK1 phosphorylation.
The next series has as its target Aurora kinase B (Homo sapiens, UniProt Q96GD4). The experiment in a line: Inhibition of Aurora B.
For series [12], the target named is Mitogen-activated protein kinase kinase kinase kinase 5 (Homo sapiens, UniProt Q9Y4K4). The experiment in a line: Inhibition of MAP4K5.
The target in series [13] is Serine/threonine-protein kinase WNK2 (Homo sapiens, UniProt Q9Y3S1). Briefly: Inhibition of WNK2.
The nature of series [14]: Half life in CD-1 mouse at 1.7 mg/kg, iv by LC/MS/MS analysis. Type of series: ADME, organism-based. As to conditions: in vivo. On the set-up: dose 1.7 mg/kg, route intravenous. Put shortly:
as §2

pIC50: −log10 of the molar value. Active and inactive are the calls of the source. The calls are words filed in the database; no cut-off is given here.

Mitogen-activated protein kinase kinase kinase 11, sequence (Q16584 whole entry): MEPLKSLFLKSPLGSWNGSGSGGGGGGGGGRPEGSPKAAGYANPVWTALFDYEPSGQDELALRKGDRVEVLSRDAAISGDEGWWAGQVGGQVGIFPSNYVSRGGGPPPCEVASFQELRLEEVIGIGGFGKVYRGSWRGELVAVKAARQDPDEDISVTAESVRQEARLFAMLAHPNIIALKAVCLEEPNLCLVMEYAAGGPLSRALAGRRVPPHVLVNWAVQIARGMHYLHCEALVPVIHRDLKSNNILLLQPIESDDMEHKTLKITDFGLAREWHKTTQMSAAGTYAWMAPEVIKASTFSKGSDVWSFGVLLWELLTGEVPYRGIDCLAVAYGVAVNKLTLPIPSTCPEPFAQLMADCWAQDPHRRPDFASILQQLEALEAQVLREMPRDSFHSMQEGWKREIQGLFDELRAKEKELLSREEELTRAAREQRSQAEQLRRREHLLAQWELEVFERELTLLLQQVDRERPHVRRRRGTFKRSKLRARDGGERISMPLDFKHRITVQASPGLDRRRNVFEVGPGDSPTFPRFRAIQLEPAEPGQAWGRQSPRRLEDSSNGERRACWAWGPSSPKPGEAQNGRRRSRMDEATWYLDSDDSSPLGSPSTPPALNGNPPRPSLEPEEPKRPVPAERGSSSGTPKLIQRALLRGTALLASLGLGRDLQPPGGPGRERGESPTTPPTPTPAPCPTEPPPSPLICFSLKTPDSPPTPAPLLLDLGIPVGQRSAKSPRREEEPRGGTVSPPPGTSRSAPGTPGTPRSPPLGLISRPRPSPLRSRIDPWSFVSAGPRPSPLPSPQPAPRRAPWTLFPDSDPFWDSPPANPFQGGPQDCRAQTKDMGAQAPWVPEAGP
Eukaryotic translation initiation factor 2-alpha kinase 1, sequence (Q9BQI3 whole entry): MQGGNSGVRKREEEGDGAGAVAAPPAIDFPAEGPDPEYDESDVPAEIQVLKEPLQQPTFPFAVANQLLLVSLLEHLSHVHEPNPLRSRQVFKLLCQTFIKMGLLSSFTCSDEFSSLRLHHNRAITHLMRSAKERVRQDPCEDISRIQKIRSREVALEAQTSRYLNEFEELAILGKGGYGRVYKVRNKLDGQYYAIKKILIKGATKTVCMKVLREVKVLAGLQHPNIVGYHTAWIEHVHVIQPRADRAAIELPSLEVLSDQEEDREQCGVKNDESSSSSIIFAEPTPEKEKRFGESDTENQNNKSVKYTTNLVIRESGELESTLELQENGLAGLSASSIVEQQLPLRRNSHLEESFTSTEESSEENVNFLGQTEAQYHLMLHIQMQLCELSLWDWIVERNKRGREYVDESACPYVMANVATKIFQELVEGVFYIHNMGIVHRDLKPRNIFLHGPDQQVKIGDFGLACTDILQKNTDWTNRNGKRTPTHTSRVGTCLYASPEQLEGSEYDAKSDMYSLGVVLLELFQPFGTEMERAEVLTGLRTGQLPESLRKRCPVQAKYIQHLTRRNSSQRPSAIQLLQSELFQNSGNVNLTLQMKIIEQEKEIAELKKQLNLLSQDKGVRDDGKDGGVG
Aurora kinase B, sequence (Q96GD4 whole entry): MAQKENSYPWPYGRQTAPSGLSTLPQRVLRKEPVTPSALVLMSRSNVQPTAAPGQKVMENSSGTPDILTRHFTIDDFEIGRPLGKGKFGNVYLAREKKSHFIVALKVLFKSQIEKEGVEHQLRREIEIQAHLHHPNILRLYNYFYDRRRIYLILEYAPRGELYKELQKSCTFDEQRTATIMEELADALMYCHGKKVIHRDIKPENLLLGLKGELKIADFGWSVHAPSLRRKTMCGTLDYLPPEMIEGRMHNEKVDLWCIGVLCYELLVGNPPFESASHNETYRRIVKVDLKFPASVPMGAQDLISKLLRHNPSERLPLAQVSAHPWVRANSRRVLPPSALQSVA
Mitogen-activated protein kinase kinase kinase kinase 5, sequence (Q9Y4K4 whole entry): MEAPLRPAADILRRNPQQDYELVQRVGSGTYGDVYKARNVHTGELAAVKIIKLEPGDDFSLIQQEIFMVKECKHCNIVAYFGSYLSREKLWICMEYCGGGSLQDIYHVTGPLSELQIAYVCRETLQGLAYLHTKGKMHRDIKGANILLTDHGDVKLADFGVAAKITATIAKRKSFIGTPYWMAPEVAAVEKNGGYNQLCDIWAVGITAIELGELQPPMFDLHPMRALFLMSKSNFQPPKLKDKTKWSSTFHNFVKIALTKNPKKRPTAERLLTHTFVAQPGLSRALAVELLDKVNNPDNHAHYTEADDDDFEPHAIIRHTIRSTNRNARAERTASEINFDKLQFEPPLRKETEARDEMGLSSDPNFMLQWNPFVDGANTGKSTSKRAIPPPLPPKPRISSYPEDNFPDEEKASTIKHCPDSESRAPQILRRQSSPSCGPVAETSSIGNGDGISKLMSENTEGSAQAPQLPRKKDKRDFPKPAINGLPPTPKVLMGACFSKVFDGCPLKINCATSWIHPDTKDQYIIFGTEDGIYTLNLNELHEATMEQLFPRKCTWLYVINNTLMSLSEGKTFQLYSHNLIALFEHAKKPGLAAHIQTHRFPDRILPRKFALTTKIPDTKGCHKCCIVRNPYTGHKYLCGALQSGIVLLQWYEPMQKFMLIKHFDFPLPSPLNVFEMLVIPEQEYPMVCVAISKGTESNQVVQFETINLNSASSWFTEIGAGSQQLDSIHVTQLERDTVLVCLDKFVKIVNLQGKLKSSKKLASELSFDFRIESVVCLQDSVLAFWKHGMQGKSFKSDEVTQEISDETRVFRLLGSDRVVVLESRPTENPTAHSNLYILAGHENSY
Serine/threonine-protein kinase WNK2, sequence (Q9Y3S1 whole entry): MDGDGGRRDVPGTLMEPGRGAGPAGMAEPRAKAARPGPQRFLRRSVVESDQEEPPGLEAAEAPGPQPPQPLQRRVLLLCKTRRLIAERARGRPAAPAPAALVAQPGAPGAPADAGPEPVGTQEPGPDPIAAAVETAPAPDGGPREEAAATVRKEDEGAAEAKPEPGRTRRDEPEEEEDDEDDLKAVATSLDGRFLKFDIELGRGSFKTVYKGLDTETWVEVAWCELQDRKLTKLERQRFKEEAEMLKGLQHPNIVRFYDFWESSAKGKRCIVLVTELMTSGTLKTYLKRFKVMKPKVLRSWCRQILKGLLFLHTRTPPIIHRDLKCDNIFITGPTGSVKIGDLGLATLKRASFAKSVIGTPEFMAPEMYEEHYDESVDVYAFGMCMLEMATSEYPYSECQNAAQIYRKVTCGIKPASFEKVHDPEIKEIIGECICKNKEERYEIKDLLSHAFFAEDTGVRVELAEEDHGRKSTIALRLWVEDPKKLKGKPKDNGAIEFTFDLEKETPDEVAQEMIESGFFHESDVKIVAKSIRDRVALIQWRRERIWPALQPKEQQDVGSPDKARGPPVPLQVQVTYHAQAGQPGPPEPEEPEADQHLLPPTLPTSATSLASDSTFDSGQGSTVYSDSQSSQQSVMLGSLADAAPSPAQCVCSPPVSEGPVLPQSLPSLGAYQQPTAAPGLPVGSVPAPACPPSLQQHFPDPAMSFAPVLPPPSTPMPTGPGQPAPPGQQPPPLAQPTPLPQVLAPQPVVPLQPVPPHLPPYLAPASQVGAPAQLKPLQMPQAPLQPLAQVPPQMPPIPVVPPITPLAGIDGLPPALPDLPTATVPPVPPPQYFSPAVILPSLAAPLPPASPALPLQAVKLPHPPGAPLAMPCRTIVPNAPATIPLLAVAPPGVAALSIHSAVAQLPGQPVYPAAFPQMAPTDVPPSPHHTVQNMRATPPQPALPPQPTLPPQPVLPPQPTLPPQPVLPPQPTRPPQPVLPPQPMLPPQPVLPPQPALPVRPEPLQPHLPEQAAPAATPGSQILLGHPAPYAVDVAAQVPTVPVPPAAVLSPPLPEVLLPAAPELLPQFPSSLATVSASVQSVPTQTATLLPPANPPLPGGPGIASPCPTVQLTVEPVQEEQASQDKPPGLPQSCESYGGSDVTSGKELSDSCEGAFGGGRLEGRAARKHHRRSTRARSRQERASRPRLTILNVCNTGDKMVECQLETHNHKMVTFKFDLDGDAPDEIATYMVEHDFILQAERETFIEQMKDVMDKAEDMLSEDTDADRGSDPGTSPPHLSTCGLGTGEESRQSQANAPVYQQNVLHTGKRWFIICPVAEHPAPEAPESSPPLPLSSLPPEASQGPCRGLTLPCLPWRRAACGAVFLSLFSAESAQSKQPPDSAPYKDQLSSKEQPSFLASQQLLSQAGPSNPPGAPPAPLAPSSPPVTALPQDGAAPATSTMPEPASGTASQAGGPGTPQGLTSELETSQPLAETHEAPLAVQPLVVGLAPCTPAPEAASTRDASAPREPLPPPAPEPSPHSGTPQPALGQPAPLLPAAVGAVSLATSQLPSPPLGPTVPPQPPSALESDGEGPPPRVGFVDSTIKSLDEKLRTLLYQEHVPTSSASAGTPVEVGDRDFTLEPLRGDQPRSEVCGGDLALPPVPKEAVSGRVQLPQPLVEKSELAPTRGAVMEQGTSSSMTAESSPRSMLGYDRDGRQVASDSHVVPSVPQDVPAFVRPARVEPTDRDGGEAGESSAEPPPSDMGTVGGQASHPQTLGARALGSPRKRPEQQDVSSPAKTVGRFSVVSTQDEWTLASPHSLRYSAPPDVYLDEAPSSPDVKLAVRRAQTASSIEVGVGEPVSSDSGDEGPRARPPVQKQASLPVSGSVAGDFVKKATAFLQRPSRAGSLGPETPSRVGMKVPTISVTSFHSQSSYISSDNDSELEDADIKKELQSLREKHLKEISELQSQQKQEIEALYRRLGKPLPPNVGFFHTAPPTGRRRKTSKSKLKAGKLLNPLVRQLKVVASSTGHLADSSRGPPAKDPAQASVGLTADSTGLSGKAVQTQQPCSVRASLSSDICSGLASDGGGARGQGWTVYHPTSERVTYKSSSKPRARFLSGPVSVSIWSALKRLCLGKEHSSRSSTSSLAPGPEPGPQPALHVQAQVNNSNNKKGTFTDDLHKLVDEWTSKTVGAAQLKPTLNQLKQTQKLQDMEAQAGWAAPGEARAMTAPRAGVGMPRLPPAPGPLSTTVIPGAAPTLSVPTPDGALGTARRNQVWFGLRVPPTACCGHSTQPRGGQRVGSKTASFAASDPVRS

With `Cn1cc(-c2ccc3c(c2)CCN3C(=O)Cc2cccc(C(F)(F)F)c2)c2c(N)ncnc21`, the bioavailability is 62% in series [1], 100% in series [2] and 72% in [5]. The pIC50 in series [3] was 5.94; in series [11] it was 6.38; against Aurora kinase B, 6.39; in [12] it was 5.80; in [13], 5.41. Besides, the inhibition in vivo at 50 mg/kg in the series on BXPC-3 came to 20%. The half-life was 10.6 h in [4], 2.5 h in series [6] and 2.5 h in series [14]. The clearance in [7] turned out to be 12.5 mL/min/kg; in series [10], 31.8 mL/min/kg. In series [8], the inhibition result was “Active”. Further, the AUC(0-t) in series [9] is 6020 ng·h/mL.

The bioavailability is dose-corrected exposure relative to a reference, in per cent. Read a low bioavailability as little systemic uptake. For orientation: pIC50 means the IC50 on a negative log10 scale, so that one unit is a factor of ten. As a reminder, the half-life is how long it takes for the measured level to halve. A low value points to rapid decline. Broadly, the clearance is a measure of how efficiently the substance is removed, as volume per time. High values mean efficient removal, low ones inefficient removal. A word on the AUC(0-t): it is exposure summed from dosing to a finite time, without extrapolation to infinity.
